# How the values were obtained:
# [1] = tested on: Enterovirus C; assay: Antiviral activity against poliovirus infected HeLa S3 cells assessed as plaque formation at 0.5 mM relative to control; format: functional
# Summary of the method: (§1)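 HeLa S3 cells (DMEM/F-12, 2% dialyzed FBS) were pretreated with nucleoside for 1 h at 37 °C in 1% DMSO final. Cells were infected with poliovirus (1 × 10⁶ PFU in PBS) for 15 min at 23 °C, then kept 6 h at 37 °C with nucleoside. Cell-associated virus was released by three freeze–thaw cycles and titred by plaque assay on HeLa S3 (1% low-melting agarose overlay, 2 days, crystal violet). Titre is given as % of untreated control.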
# [2] = tested on: Enterovirus C; assay: Antiviral activity against poliovirus infected HeLa S3 cells assessed as plaque formation at 2 mM; format: functional; summary of the method: as §1
# [3] = tested on: Enterovirus C; assay: Ratio of kcat/Km of Poliovirus RNA dependent RNA polymerase incorporation into sym/sub-C primer relative to control; parameters: unit not given here
# [4] = tested on: Enterovirus C; assay: Ratio of kcat/Km of Poliovirus RNA dependent RNA polymerase incorporation into sym/sub-U primer; parameters: unit not given here
# [5] = tested on: Enterovirus C; assay: Incorporation of Poliovirus RNA dependent RNA polymerase into sym/sub-U primer
# Summary of the method: (§2)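 NTP was 10–250 µM; reactions ran 2 min at 30 °C and were quenched with EDTA. Products were resolved by 20% denaturing PAGE. Initial rates came from the elongated fraction, and kcat and KM from Lineweaver–Burk plots (mean ± SD, n = 3).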
# [6] = tested on: Enterovirus C; assay: Incorporation of Poliovirus RNA dependent RNA polymerase into sym/sub-C primer; summary of the method: as §2
SMILES,Activity [1],Activity [2],kcat/Km [3],kcat/Km [4],Km [5],kcat [5],Km [6],kcat [6]
NC(=O)c1ncn([C@@H]2O[C@H](CO)[C@@H](O)[C@H]2O)n1 [RIBAVIRIN],40%,4%,–,–,–,–,–,–
NC(=O)c1nn([C@@H]2O[C@H](CO)[C@@H](O)[C@H]2O)cc1I,76%,68%,–,–,–,–,–,–
NC(=O)c1nn([C@@H]2O[C@H](COP(=O)(O)OP(=O)(O)OP(=O)(O)O)[C@@H](O)[C@H]2O)cc1I,–,–,4.4,20,24 µM,4.7 10^-4/s,40 µM,1.8 10^-4/s
CC#Cc1cn([C@@H]2O[C@H](COP(=O)(O)OP(=O)(O)OP(=O)(O)O)[C@@H](O)[C@H]2O)nc1C(N)=O,–,–,2.6,9.1,35 µM,3.1 10^-4/s,51 µM,1.3 10^-4/s
CC#Cc1cn([C@@H]2O[C@H](CO)[C@@H](O)[C@H]2O)nc1C(N)=O,94%,57%,–,–,–,–,–,–
NC(=O)c1ncn([C@@H]2O[C@H](COP(=O)(O)OP(=O)(O)OP(=O)(O)O)[C@@H](O)[C@H]2O)n1,–,–,–,–,34 µM,3.7 10^-4/s,69 µM,5.8 10^-4/s
Nc1nc2c(ncn2[C@@H]2O[C@H](COP(=O)(O)OP(=O)(O)OP(=O)(O)O)[C@@H](O)[C@H]2O)c(=O)[nH]1,–,–,–,–,56 µM,5 10^-4/s,–,–
Nc1ncnc2c1ncn2[C@@H]1O[C@H](COP(=O)(O)OP(=O)(O)OP(=O)(O)O)[C@@H](O)[C@H]1O,–,–,–,–,–,–,110 µM,0.82 10^-4/s
NC(=O)c1nn([C@@H]2O[C@H](CO)[C@@H](O)[C@H]2O)cc1C#Cc1ccccc1,122%,–,–,–,–,–,–,–
